Measurements from ChEMBL document CHEMBL1128448, “Synthesis and antifungal activity of new azole derivatives containing an N-acylmorpholine ring” (1995).
In brackets after ≈: the same amount, converted by molar mass.

Columns and labels:
Aspergillus flavus = assay: In vitro evaluation of minimum inhibitory concentration against Aspergillus flavus 19; format: functional; conditions: Aspergillus flavus; read-out: MIC
Method in brief: (§1)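 Stocks are 800 μg/mL in 50% ethanol. Each plate gets 10 μL of inoculum at 10^5 cfu/mL. Incubation at 25 °C, 48 h for yeasts and 120 h for dermatophytes and molds. Organisms are ATCC strains or clinical isolates.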

Kluyveromyces marxianus [1] = assay: In vitro evaluation of minimum inhibitory concentration against Candida pseudotropicalis 13; format: functional; conditions: Kluyveromyces marxianus; read-out: MIC; method in brief: as §1
Microsporum canis = assay: In vitro evaluation of minimum inhibitory concentration against Microsporum canis 47; format: functional; conditions: Microsporum canis; read-out: MIC; method in brief: as §1
Candida albicans [2] = assay: In vitro evaluation of minimum inhibitory concentration against Candida albicans 76; format: functional; conditions: Candida albicans; read-out: MIC; method in brief: as §1
Trichophyton benhamiae = assay: In vitro evaluation of minimum inhibitory concentration against Trichophyton mentagrophytes 23; format: functional, Arthroderma benhamiae; conditions: Trichophyton benhamiae; read-out: MIC; method in brief: as §1
Nakaseomyces glabratus [3] = assay: In vitro evaluation of minimum inhibitory concentration against Torulopsis glabrata 78; format: functional; conditions: Nakaseomyces glabratus; read-out: MIC; method in brief: as §1
Aspergillus niger = assay: In vitro evaluation of minimum inhibitory concentration against Aspergillus niger 18; format: functional; conditions: Aspergillus niger; read-out: MIC; method in brief: as §1
Candida albicans [4] = assay: […] Evaluation of minimum inhibitory concentration against Candida albicans 60; format: functional; method in brief: as §1
Nannizzia gypsea = assay: In vitro evaluation of minimum inhibitory concentration against Microsporum gypseum 22; format: functional; conditions: Nannizzia gypsea; read-out: MIC; method in brief: as §1
Rhodotorula mucilaginosa = assay: In vitro evaluation of minimum inhibitory concentration against Rhodotorula rubra 16; format: functional; conditions: Rhodotorula mucilaginosa; read-out: MIC; method in brief: as §1
[5] = system: Meyerozyma guilliermondii; assay: In vitro evaluation of minimum inhibitory concentration against Candida guilliermondii 26; format: functional; conditions: Meyerozyma guilliermondii; read-out: MIC; method in brief: as §1
Pichia kudriavzevii [6] = assay: In vitro evaluation of minimum inhibitory concentration against Candida krusei 70; format: functional; conditions: Pichia kudriavzevii; read-out: MIC; method in brief: as §1
Trichophyton rubrum = assay: In vitro evaluation of minimum inhibitory concentration against Trichophyton rubrum 90; format: functional; conditions: Trichophyton rubrum; read-out: MIC; method in brief: as §1
Candida tropicalis [7] = assay: In vitro evaluation of minimum inhibitory concentration against Candida tropicalis 2.11; format: functional; conditions: Candida tropicalis; read-out: MIC; method in brief: as §1
Candida albicans [8] = assay: […] Evaluation of minimum inhibitory concentration against Candida albicans 406; format: functional; method in brief: as §1
Aspergillus fumigatus = assay: In vitro evaluation of minimum inhibitory concentration against Aspergillus fumigatus 33; format: functional; conditions: Aspergillus fumigatus; read-out: MIC; method in brief: as §1
Candida parapsilosis [9] = assay: In vitro evaluation of minimum inhibitory concentration against Candida parapsilosis 61; format: functional; conditions: Lodderomyces parapsilosis; read-out: MIC; method in brief: as §1
Candida albicans [10] = assay: Evaluation of In vitro antifungal activity against Candida albicans ATCC 10231 by broth macro dilution method; format: functional
Method in brief: (§2)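 Yeast MIC and MFC by broth macrodilution per NCCLS M27-P in RPMI-1640 buffered with 0.165 M MOPS. Fluconazole in sterile water, other drugs in DMSO. C. parapsilosis ATCC 22019 is the reference strain in each run. MIC is the lowest concentration with turbidity ≤ the 80% inhibition standard. For MFC, 0.04 mL from clear tubes is plated on Sabouraud agar; MFC is the lowest concentration giving ≤1 colony.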

Kluyveromyces marxianus [11] = assay: Evaluation of In vitro antifungal activity against yeasts by broth macro dilution method; format: functional; method in brief: as §2
Pichia kudriavzevii [12] = assay: Evaluation of In vitro antifungal activity against Candida krusei 70 by broth macro dilution method; format: functional; method in brief: as §2
Candida tropicalis [13] = assay: Evaluation of In vitro antifungal activity against Candida tropicalis 50 by broth macro dilution method; format: functional; method in brief: as §2
Candida parapsilosis [14] = assay: Evaluation of In vitro antifungal activity against Candida parapsilosis 2.07 by broth macro dilution method; format: functional; conditions: Lodderomyces parapsilosis; method in brief: as §2
Candida albicans [15] = assay: Evaluation of In vitro antifungal activity against Candida albicans 406 by broth macro dilution method; format: functional; method in brief: as §2
Candida tropicalis [16] = assay: Evaluation of In vitro antifungal activity against Candida tropicalis 2.11 by broth macro dilution method; format: functional; method in brief: as §2
Nakaseomyces glabratus [17] = assay: Evaluation of In vitro antifungal activity against Torulopsis glabrata 78 by broth macro dilution method; format: functional; method in brief: as §2
Candida albicans [18] = assay: Evaluation of In vitro antifungal activity against Candida albicans 76 by broth macro dilution method; format: functional; method in brief: as §2
Candida parapsilosis [19] = assay: Evaluation of In vitro antifungal activity against Candida parapsilosis C74 by broth macro dilution method; format: functional; conditions: Lodderomyces parapsilosis; method in brief: as §2
Candida albicans [20] = assay: Evaluation of In vitro antifungal activity against Candida albicans 2.01 by broth macro dilution method; format: functional; method in brief: as §2
Cryptococcus neoformans [21] = assay: Evaluation of In vitro antifungal activity against Cryptococcus neoformans 74 by broth macro dilution method; format: functional; method in brief: as §2
Candida parapsilosis [22] = assay: Evaluation of In vitro antifungal activity against Candida parapsilosis C292 by broth macro dilution method; format: functional; conditions: Lodderomyces parapsilosis; method in brief: as §2
Pichia kudriavzevii [23] = assay: Evaluation of In vitro antifungal activity against Candida krusei C64 by broth macro dilution method; format: functional; method in brief: as §2
Candida albicans [24] = assay: Evaluation of In vitro antifungal activity against Candida albicans 60 by broth macro dilution method
Candida parapsilosis [25] = assay: Evaluation of In vitro antifungal activity against Candida parapsilosis ATCC 141095 by broth macro dilution method; format: functional; conditions: Lodderomyces parapsilosis; method in brief: as §2
[26] = system: Meyerozyma guilliermondii; assay: Evaluation of In vitro antifungal activity against Candida guilliermondii 26 by broth macro dilution method; format: functional; method in brief: as §2
Candida albicans [27] = assay: Evaluation of In vitro antifungal activity against Candida albicans 31 by broth macro dilution method; format: functional; method in brief: as §2
Candida albicans [28] = assay: Evaluation of In vitro antifungal activity against Candida albicans C56 by broth macro dilution method; format: functional; method in brief: as §2
Cryptococcus neoformans [29] = assay: Evaluation of In vitro antifungal activity against Cryptococcus neoformans 87 by broth macro dilution method; format: functional; method in brief: as §2
Kluyveromyces marxianus [30] = assay: Evaluation of In vitro antifungal activity against Candida pseudotropicalis ATCC 28838 by broth macro dilution method; format: functional; method in brief: as §2
Candida parapsilosis [31] = assay: Evaluation of In vitro antifungal activity against Candida parapsilosis ATCC 22019 by broth macro dilution method; format: functional; conditions: Lodderomyces parapsilosis; method in brief: as §2
Candida albicans [32] = assay: Evaluation of In vitro antifungal activity against Candida albicans C52 by broth macro dilution method; format: functional; method in brief: as §2
Candida albicans [33] = assay: Evaluation of […] antifungal activity against Candida albicans 60 by broth macro dilution method; format: functional; method in brief: as §2

CCC(C)n1ncn(-c2ccc(N3CCN(c4ccc(OC[C@H]5CO[C@](Cn6cncn6)(c6ccc(Cl)cc6Cl)O5)cc4)CC3)cc2)c1=O (stereo partly drawn) [ITRACONAZOLE]
MIC (Aspergillus flavus): > 80 µg/mL | MIC (Kluyveromyces marxianus [1]): 80 µg/mL (≈ 113 µM) | MIC (Microsporum canis): 80 µg/mL (≈ 113 µM) | MIC (Candida albicans [2]): 0.63 µg/mL (≈ 0.893 µM) | MIC (Trichophyton benhamiae): > 80 µg/mL | MIC (Nakaseomyces glabratus [3]): > 80 µg/mL | MIC (Aspergillus niger): > 80 µg/mL | MIC (Candida albicans [4]): 0.07 µg/mL (≈ 0.0992 µM) | MIC (Nannizzia gypsea): 80 µg/mL (≈ 113 µM) | MIC (Rhodotorula mucilaginosa): > 80 µg/mL | MIC [5]: 0.15 µg/mL (≈ 0.213 µM) | MIC (Pichia kudriavzevii [6]): 1.25 µg/mL (≈ 1.77 µM) | MIC (Trichophyton rubrum): 0.63 µg/mL (≈ 0.893 µM) | MIC (Candida tropicalis [7]): 20 µg/mL (≈ 28.3 µM) | MIC (Candida albicans [8]): < 0.03 µg/mL | MIC (Aspergillus fumigatus): 0.15 µg/mL (≈ 0.213 µM) | MIC (Candida parapsilosis [9]): 0.07 µg/mL (≈ 0.0992 µM)

CC(=O)N1CCN(c2ccc(OC[C@H]3CO[C@](Cn4ccnc4)(c4ccc(Cl)cc4Cl)O3)cc2)CC1 [KETOCONAZOLE]
MFC (Candida albicans [10]): > 16 µg/mL | MIC (Candida albicans [10]): 0.063 µg/mL (≈ 0.119 µM) | MIC (Kluyveromyces marxianus [11]): 0.063 µg/mL (≈ 0.119 µM) | MIC (Aspergillus flavus): 2.5 µg/mL (≈ 4.7 µM) | MFC (Pichia kudriavzevii [12]): 4 µg/mL (≈ 7.53 µM) | MIC (Pichia kudriavzevii [12]): 2 µg/mL (≈ 3.76 µM) | MFC (Candida tropicalis [13]): > 16 µg/mL | MIC (Candida tropicalis [13]): 2 µg/mL (≈ 3.76 µM) | MIC (Kluyveromyces marxianus [1]): 10 µg/mL (≈ 18.8 µM) | MFC (Candida parapsilosis [14]): > 16 µg/mL | MIC (Candida parapsilosis [14]): 0.063 µg/mL (≈ 0.119 µM) | MIC (Microsporum canis): 2.5 µg/mL (≈ 4.7 µM) | MFC (Candida albicans [15]): > 16 µg/mL | MIC (Candida albicans [15]): 0.063 µg/mL (≈ 0.119 µM) | MFC (Candida tropicalis [16]): 8 µg/mL (≈ 15.1 µM) | MIC (Candida tropicalis [16]): 0.25 µg/mL (≈ 0.47 µM) | MFC (Nakaseomyces glabratus [17]): > 16 µg/mL | MIC (Nakaseomyces glabratus [17]): 8 µg/mL (≈ 15.1 µM) | MIC (Candida albicans [2]): 0.15 µg/mL (≈ 0.282 µM) | MIC (Trichophyton benhamiae): 5 µg/mL (≈ 9.41 µM) | MFC (Candida albicans [18]): > 16 µg/mL | MIC (Candida albicans [18]): < 0.031 µg/mL | MIC (Nakaseomyces glabratus [3]): 1.25 µg/mL (≈ 2.35 µM) | MIC (Aspergillus niger): 40 µg/mL (≈ 75.3 µM) | MFC (Candida parapsilosis [19]): 0.25 µg/mL (≈ 0.47 µM) | MIC (Candida parapsilosis [19]): 0.063 µg/mL (≈ 0.119 µM) | MFC (Candida albicans [20]): > 16 µg/mL | MIC (Candida albicans [20]): 0.063 µg/mL (≈ 0.119 µM) | MIC (Candida albicans [4]): < 0.03 µg/mL | MFC (Cryptococcus neoformans [21]): 1 µg/mL (≈ 1.88 µM) | MIC (Cryptococcus neoformans [21]): < 0.031 µg/mL | MIC (Nannizzia gypsea): 0.63 µg/mL (≈ 1.19 µM) | MIC (Rhodotorula mucilaginosa): 0.07 µg/mL (≈ 0.132 µM) | MFC (Candida parapsilosis [22]): 16 µg/mL (≈ 30.1 µM) | MIC (Candida parapsilosis [22]): 0.125 µg/mL (≈ 0.235 µM) | MFC (Pichia kudriavzevii [23]): 8 µg/mL (≈ 15.1 µM) | MIC (Pichia kudriavzevii [23]): 2 µg/mL (≈ 3.76 µM) | MFC (Candida albicans [24]): > 16 µg/mL | MFC (Candida parapsilosis [25]): 16 µg/mL (≈ 30.1 µM) | MIC (Candida parapsilosis [25]): 0.5 µg/mL (≈ 0.941 µM) | MFC [26]: 4 µg/mL (≈ 7.53 µM) | MIC [26]: 0.125 µg/mL (≈ 0.235 µM) | MFC (Candida albicans [27]): > 16 µg/mL | MIC (Candida albicans [27]): < 0.031 µg/mL | MIC [5]: < 0.03 µg/mL | MIC (Pichia kudriavzevii [6]): 1.25 µg/mL (≈ 2.35 µM) | MIC (Trichophyton rubrum): 1.25 µg/mL (≈ 2.35 µM) | MFC (Candida albicans [28]): > 16 µg/mL | MIC (Candida albicans [28]): < 0.031 µg/mL | MIC (Candida tropicalis [7]): 2.5 µg/mL (≈ 4.7 µM) | MFC (Cryptococcus neoformans [29]): 16 µg/mL (≈ 30.1 µM) | MIC (Cryptococcus neoformans [29]): 2 µg/mL (≈ 3.76 µM) | MFC (Kluyveromyces marxianus [30]): > 16 µg/mL | MFC (Candida parapsilosis [31]): 4 µg/mL (≈ 7.53 µM) | MIC (Candida parapsilosis [31]): 0.063 µg/mL (≈ 0.119 µM) | MFC (Candida albicans [32]): > 16 µg/mL | MIC (Candida albicans [32]): < 0.031 µg/mL | MIC (Candida albicans [8]): < 0.03 µg/mL | MIC (Aspergillus fumigatus): 5 µg/mL (≈ 9.41 µM) | MIC (Candida albicans [33]): < 0.031 µg/mL | MIC (Candida parapsilosis [9]): 0.07 µg/mL (≈ 0.132 µM)
